# Data as given in ChEMBL document CHEMBL5724801, “EUbOPEN Chemogenomics Library - Multiplex” (2024).
# Where “and” joins values, the source holds several entries; their conditions need not be identical. Equal entries are not always repeated.
# Test system: U2OS
# Assay: Multiplex assay against U2OS
# Assay type: toxicity, cell-based
# Settings: human
# Method in brief: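 Compound was added to live cells that had been stained at seeding with Hoechst33342, BioTracker Green Microtubule Cytoskeleton Dye, MitoTracker Red and Annexin V Alexa Fluor 680, and imaging followed on a CQ1 microscope at 37°C and 5% CO2. CellPathfinder machine-learning gating divided cells into Hoechst high-intensity objects or normal cells, normal cells into healthy, pyknosed or fragmented nuclei, and pyknosed cells into mitotic or apoptotic. Tubulin, mitochondrial-mass and membrane-permeability phenotypes are per cents of healthy-nucleus cells.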
# [1] = 12 h, 1 µM, compound concentration 1 uM
# [2] = 12 h, 10 µM, compound concentration 10 uM
# [3] = 24 h, 1 µM, compound concentration 1 uM
# [4] = 24 h, 10 µM, compound concentration 10 uM
# [5] = 48 h, 1 µM, compound concentration 1 uM
# [6] = 48 h, 10 µM, compound concentration 10 uM
smiles,measurement,setting,value
CC[C@H]1OC(=O)[C@H](C)[C@@H](O[C@H]2C[C@@](C)(OC)[C@@H](O)[C@H](C)O2)[C@H](C)[C@@H](O[C@@H]2O[C@H](C)C[C@H](N(C)C)[C@H]2O)[C@@]2(C)CC(C)=C(O2)[C@H](C)[C@@H](O)[C@]1(C)O,Population Apoptotic (%),[1],50% and 84%
same,Population Fragmented Nuclei (%),[1],19% and 23%
same,Population Healthy Nuclei (%),[1],63% and 62%
same,Population Hoechst High Intensity Objects (%),[1],3% and 1%
same,Population Membrane Permeable-Phenotype (%),[1],33% and 21%
same,Population Mitochondria Different-Phenotype (%),[1],23% and 14%
same,Population Normal (%),[1],96% and 98%
same,Population Pyknosed Nuclei (%),[1],17% and 14%
same,Population Tubulin-Different-Phenotype (%),[1],25% and 14%
same,Total Cell Count,[1],226 and 91
same,Population Apoptotic (%),[2],65% and 73%
same,Population Fragmented Nuclei (%),[2],34% and 21%
same,Population Healthy Nuclei (%),[2],40% and 47%
same,Population Hoechst High Intensity Objects (%),[2],7% and 4%
same,Population Membrane Permeable-Phenotype (%),[2],82% and 72%
same,Population Mitochondria Different-Phenotype (%),[2],63% and 81%
same,Population Mitotic Cells (%),[2],34% and 26%
same,Population Normal (%),[2],92% and 95%
same,Population Pyknosed Nuclei (%),[2],25% and 31%
same,Population Tubulin-Different-Phenotype (%),[2],89% and 96%
same,Total Cell Count,[2],223 and 128
same,Population Apoptotic (%),[3],65% and 72%
same,Population Fragmented Nuclei (%),[3],20% and 19%
same,Population Healthy Nuclei (%),[3],63% and 64%
same,Population Hoechst High Intensity Objects (%),[3],4% and 5%
same,Population Membrane Permeable-Phenotype (%),[3],20% and 14%
same,Population Mitochondria Different-Phenotype (%),[3],15% and 14%
same,Population Mitotic Cells (%),[3],35% and 27%
same,Population Normal (%),[3],95% and 94%
same,Population Pyknosed Nuclei (%),[3],16%
same,Population Tubulin-Different-Phenotype (%),[3],17% and 10%
same,Total Cell Count,[3],256 and 115
same,Population Apoptotic (%),[4],67% and 82%
same,Population Fragmented Nuclei (%),[4],33% and 24%
same,Population Healthy Nuclei (%),[4],36% and 45%
same,Population Hoechst High Intensity Objects (%),[4],5% and 4%
same,Population Membrane Permeable-Phenotype (%),[4],56% and 75%
same,Population Mitochondria Different-Phenotype (%),[4],65% and 86%
same,Population Mitotic Cells (%),[4],32% and 17%
same,Population Normal (%),[4],94% and 95%
same,Population Pyknosed Nuclei (%),[4],29% and 30%
same,Population Tubulin-Different-Phenotype (%),[4],76% and 88%
same,Total Cell Count,[4],210 and 121
same,Population Apoptotic (%),[5],67% and 78%
same,Population Fragmented Nuclei (%),[5],19% and 32%
same,Population Healthy Nuclei (%),[5],54% and 58%
same,Population Hoechst High Intensity Objects (%),[5],9% and 2%
same,Population Membrane Permeable-Phenotype (%),[5],13% and 12%
same,Population Mitochondria Different-Phenotype (%),[5],8% and 12%
same,Population Mitotic Cells (%),[5],32% and 21%
same,Population Normal (%),[5],91% and 97%
same,Population Pyknosed Nuclei (%),[5],26% and 9%
same,Population Tubulin-Different-Phenotype (%),[5],11% and 7%
same,Total Cell Count,[5],300 and 147
same,Population Apoptotic (%),[6],85% and 83%
same,Population Fragmented Nuclei (%),[6],37% and 20%
same,Population Healthy Nuclei (%),[6],31% and 42%
same,Population Hoechst High Intensity Objects (%),[6],7% and 9%
same,Population Membrane Permeable-Phenotype (%),[6],58% and 62%
same,Population Mitochondria Different-Phenotype (%),[6],55% and 81%
same,Population Mitotic Cells (%),[6],14% and 16%
same,Population Normal (%),[6],92% and 90%
same,Population Pyknosed Nuclei (%),[6],31% and 36%
same,Population Tubulin-Different-Phenotype (%),[6],63% and 88%
same,Total Cell Count,[6],236 and 112
N#Cc1c(N)nc(SCc2csc(-c3ccc(Cl)cc3)n2)c(C#N)c1-c1ccc(OCCO)cc1 [CAPADENOSON],Population Apoptotic (%),[1],78% and 80%
same,Population Fragmented Nuclei (%),[1],25% and 18%
same,Population Healthy Nuclei (%),[1],65% and 75%
same,Population Hoechst High Intensity Objects (%),[1],5% and 1%
same,Population Membrane Permeable-Phenotype (%),[1],14% and 5%
same,Population Mitochondria Different-Phenotype (%),[1],4% and 2%
same,Population Mitotic Cells (%),[1],21% and 20%
same,Population Normal (%),[1],94% and 98%
same,Population Pyknosed Nuclei (%),[1],8% and 6%
same,Population Tubulin-Different-Phenotype (%),[1],10% and 1%
same,Total Cell Count,[1],236 and 150
same,Population Apoptotic (%),[2],64% and 68%
same,Population Fragmented Nuclei (%),[2],35% and 24%
same,Population Healthy Nuclei (%),[2],40% and 56%
same,Population Hoechst High Intensity Objects (%),[2],5% and 0%
same,Population Membrane Permeable-Phenotype (%),[2],70% and 49%
same,Population Mitochondria Different-Phenotype (%),[2],37% and 61%
same,Population Mitotic Cells (%),[2],35% and 31%
same,Population Normal (%),[2],94% and 99%
same,Population Pyknosed Nuclei (%),[2],24% and 18%
same,Population Tubulin-Different-Phenotype (%),[2],65% and 70%
same,Total Cell Count,[2],255 and 102
same,Population Apoptotic (%),[3],87% and 61%
same,Population Fragmented Nuclei (%),[3],23% and 16%
same,Population Healthy Nuclei (%),[3],64% and 71%
same,Population Hoechst High Intensity Objects (%),[3],3% and 0%
same,Population Membrane Permeable-Phenotype (%),[3],9% and 5%
same,Population Mitochondria Different-Phenotype (%),[3],4% and 2%
same,Population Normal (%),[3],96% and 99%
same,Population Pyknosed Nuclei (%),[3],12%
same,Population Tubulin-Different-Phenotype (%),[3],6% and 2%
same,Total Cell Count,[3],263 and 176
same,Population Apoptotic (%),[4],71% and 69%
same,Population Fragmented Nuclei (%),[4],36% and 25%
same,Population Healthy Nuclei (%),[4],37% and 49%
same,Population Hoechst High Intensity Objects (%),[4],5% and 2%
same,Population Membrane Permeable-Phenotype (%),[4],47% and 34%
same,Population Mitochondria Different-Phenotype (%),[4],38% and 58%
same,Population Mitotic Cells (%),[4],28% and 30%
same,Population Normal (%),[4],94% and 97%
same,Population Pyknosed Nuclei (%),[4],26% and 24%
same,Population Tubulin-Different-Phenotype (%),[4],47% and 60%
same,Total Cell Count,[4],253 and 95
same,Population Apoptotic (%),[5],80% and 84%
same,Population Fragmented Nuclei (%),[5],23% and 12%
same,Population Healthy Nuclei (%),[5],67% and 79%
same,Population Hoechst High Intensity Objects (%),[5],3% and 0%
same,Population Membrane Permeable-Phenotype (%),[5],9% and 6%
same,Population Mitochondria Different-Phenotype (%),[5],6% and 3%
same,Population Mitotic Cells (%),[5],20% and 15%
same,Population Normal (%),[5],96% and 99%
same,Population Pyknosed Nuclei (%),[5],8%
same,Population Tubulin-Different-Phenotype (%),[5],6% and 5%
same,Total Cell Count,[5],355 and 220
same,Population Apoptotic (%),[6],86% and 66%
same,Population Fragmented Nuclei (%),[6],44% and 30%
same,Population Healthy Nuclei (%),[6],30% and 49%
same,Population Hoechst High Intensity Objects (%),[6],5% and 4%
same,Population Membrane Permeable-Phenotype (%),[6],46% and 45%
same,Population Mitochondria Different-Phenotype (%),[6],31% and 45%
same,Population Mitotic Cells (%),[6],13% and 33%
same,Population Normal (%),[6],94% and 95%
same,Population Pyknosed Nuclei (%),[6],25% and 20%
same,Population Tubulin-Different-Phenotype (%),[6],37% and 50%
same,Total Cell Count,[6],285 and 109
